From ChEMBL document CHEMBL3120102, “Structure-based design, synthesis and biological evaluation of novel anthra[1,2-d]imidazole-6,11-dione homologues as potential antitumor agents” (2013)

Tests used:
T47D = test: Cytotoxicity against human T47D cells assessed as cell growth at 10 uM after 48 hrs by SRB assay; assay type: functional; conditions: read-out: Activity
Method in brief: (§1)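 First stage of the NCI 60 human tumour cell line screen, with each compound tested at a single dose of 10. Cellular protein measured by sulforhodamine B colorimetry after 48 h drug exposure. Growth is calculated against a time-zero cell control and against plates not exposed to drug.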

BT-549 = test: Cytotoxicity against human BT549 cells assessed as cell growth at 10 uM after 48 hrs by SRB assay; assay type: functional; conditions: BT-549, 48 h, read-out: Activity
Method in brief: (§2)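 NCI 60-cell-line screen, first stage: compound at a single dose of […] (unit as printed) for 48 h. Cellular protein was measured by sulforhodamine B colorimetry. Growth was determined using a time-zero cell control and plates not exposed to drug.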

MDA-MB-231 = test: Cytotoxicity against human MDA-MB-231 cells assessed as cell growth at 10 uM after 48 hrs by SRB assay; assay type: functional; conditions: MDA-MB-231, 48 h, read-out: Activity
Method in brief: (§3)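 First stage of the NCI 60 human tumour cell line screen: a single dose is tested against every line. Cell growth is read as cellular protein by sulforhodamine B colorimetry after 48 h of drug exposure, with reference to a time-zero control and to untreated plates.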

RXF 393 = test: Cytotoxicity against human RXF393 cells assessed as cell growth at 10 uM after 48 hrs by SRB assay; assay type: functional; conditions: RXF 393, 48 h, read-out: Activity; method in brief: as §3
ACHN = test: Cytotoxicity against human ACHN cells assessed as cell growth at 10 uM after 48 hrs by SRB assay; assay type: functional; conditions: read-out: Activity
SK-OV-3 = test: Cytotoxicity against human SKOV3 cells assessed as cell growth at 10 uM after 48 hrs by SRB assay; assay type: functional; conditions: SK-OV-3, 48 h, read-out: Activity; method in brief: as §3
SK-MEL-5 = test: Cytotoxicity against human SK-MEL-5 cells assessed as cell growth at 10 uM after 48 hrs by SRB assay; assay type: functional; conditions: SK-MEL-5, 48 h, read-out: Activity; method in brief: as §3
SK-MEL-28 = test: Cytotoxicity against human SK-MEL-28 cells assessed as cell growth at 10 uM after 48 hrs by SRB assay; assay type: functional; conditions: SK-MEL-28, 48 h, read-out: Activity; method in brief: as §3
MDA-MB-435 = test: Cytotoxicity against human MDA-MB-435 cells assessed as cell growth at 10 uM after 48 hrs by SRB assay; assay type: functional; conditions: MDA-MB-435, 48 h, read-out: Activity; method in brief: as §3
Malme-3M = test: Cytotoxicity against human MALME-3M cells assessed as cell growth at 10 uM after 48 hrs by SRB assay; assay type: functional; conditions: read-out: Activity
M14 = test: Cytotoxicity against human M14 cells assessed as cell growth at 10 uM after 48 hrs by SRB assay; assay type: functional; conditions: M14, 48 h, read-out: Activity; method in brief: as §2
LOX IMVI = test: Cytotoxicity against human LOXIMVI cells assessed as cell growth at 10 uM after 48 hrs by SRB assay; assay type: functional; conditions: read-out: Activity; method in brief: as §2
SNB-75 = test: Cytotoxicity against human SNB75 cells assessed as cell growth at 10 uM after 48 hrs by SRB assay; assay type: functional; conditions: SNB-75, 48 h, read-out: Activity; method in brief: as §1
U-251 = test: Cytotoxicity against human U251 cells assessed as cell growth at 10 uM after 48 hrs by SRB assay; assay type: functional; conditions: U-251, 48 h, read-out: Activity; method in brief: as §1
SNB-19 = test: Cytotoxicity against human SNB19 cells assessed as cell growth at 10 uM after 48 hrs by SRB assay; assay type: functional; conditions: SNB-19, 48 h, read-out: Activity; method in brief: as §1
SF-539 = test: Cytotoxicity against human SF539 cells assessed as cell growth at 10 uM after 48 hrs by SRB assay; assay type: functional; conditions: SF-539, 48 h, read-out: Activity; method in brief: as §3
SW-620 = test: Cytotoxicity against human SW620 cells assessed as cell growth at 10 uM after 48 hrs by SRB assay; assay type: functional; conditions: SW-620, 48 h, read-out: Activity; method in brief: as §1
KM12 = test: Cytotoxicity against human KM12 cells assessed as cell growth at 10 uM after 48 hrs by SRB assay; assay type: functional; conditions: KM12, 48 h, read-out: Activity
HCT-15 = test: Cytotoxicity against human HCT15 cells assessed as cell growth at 10 uM after 48 hrs by SRB assay; assay type: functional; conditions: HCT-15, 48 h, read-out: Activity
HCC 2998 = test: Cytotoxicity against human HCC2998 cells assessed as cell growth at 10 uM after 48 hrs by SRB assay; assay type: functional; conditions: HCC 2998, 48 h, read-out: Activity
COLO 205 = test: Cytotoxicity against human COLO205 cells assessed as cell growth at 10 uM after 48 hrs by SRB assay; assay type: functional; conditions: COLO 205, 48 h, read-out: Activity
NCI-H460 = test: Cytotoxicity against human NCI-H460 cells assessed as cell growth at 10 uM after 48 hrs by SRB assay; assay type: functional; conditions: NCI-H460, 48 h, read-out: Activity; method in brief: as §3
NCI-H322M = test: Cytotoxicity against human NCI-H322M cells assessed as cell growth at 10 uM after 48 hrs by SRB assay; assay type: functional; conditions: read-out: Activity; method in brief: as §3
NCI-H226 = test: Cytotoxicity against human NCI-H226 cells assessed as cell growth at 10 uM after 48 hrs by SRB assay; assay type: functional; conditions: NCI-H226, 48 h, read-out: Activity; method in brief: as §3
HOP-92 = test: Cytotoxicity against human HOP92 cells assessed as cell growth at 10 uM after 48 hrs by SRB assay; assay type: functional; conditions: HOP-92, 48 h, read-out: Activity; method in brief: as §2
HOP-62 = test: Cytotoxicity against human HOP62 cells assessed as cell growth at 10 uM after 48 hrs by SRB assay; assay type: functional; conditions: HOP-62, 48 h, read-out: Activity; method in brief: as §2
A549 = test: Cytotoxicity against human A549 cells assessed as cell growth at 10 uM after 48 hrs by SRB assay; assay type: functional; conditions: A549, 48 h, read-out: Activity
SR = test: Cytotoxicity against human SR cells assessed as cell growth at 10 uM after 48 hrs by SRB assay; assay type: functional; conditions: read-out: Activity; method in brief: as §1
RPMI-8226 = test: Cytotoxicity against human RPMI8226 cells assessed as cell growth at 10 uM after 48 hrs by SRB assay; assay type: functional; conditions: RPMI-8226, 48 h, read-out: Activity; method in brief: as §3
HL-60(TB) = test: Cytotoxicity against human HL-60(TB) cells assessed as cell growth at 10 uM after 48 hrs by SRB assay; assay type: functional; conditions: HL-60, 48 h, read-out: Activity
Method in brief: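 NCI 60-cell panel first-stage screen at a single dose in the HL-60(TB) leukemia line. Cellular protein was measured by sulforhodamine B colorimetry after 48 h of drug exposure. Growth was referenced to a time-zero cell control and to plates not exposed to drug.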

[1] = target: Telomerase reverse transcriptase (Homo sapiens) (UniProt O14746); test: Inhibition of human tert transcriptional activity assessed as SEAP activity at 10 uM after 24 hrs by SEAP reporter assay; parameters: scale not given: the % may be the effect or the level left
Sequence of Telomerase reverse transcriptase (Homo sapiens) (O14746 whole entry): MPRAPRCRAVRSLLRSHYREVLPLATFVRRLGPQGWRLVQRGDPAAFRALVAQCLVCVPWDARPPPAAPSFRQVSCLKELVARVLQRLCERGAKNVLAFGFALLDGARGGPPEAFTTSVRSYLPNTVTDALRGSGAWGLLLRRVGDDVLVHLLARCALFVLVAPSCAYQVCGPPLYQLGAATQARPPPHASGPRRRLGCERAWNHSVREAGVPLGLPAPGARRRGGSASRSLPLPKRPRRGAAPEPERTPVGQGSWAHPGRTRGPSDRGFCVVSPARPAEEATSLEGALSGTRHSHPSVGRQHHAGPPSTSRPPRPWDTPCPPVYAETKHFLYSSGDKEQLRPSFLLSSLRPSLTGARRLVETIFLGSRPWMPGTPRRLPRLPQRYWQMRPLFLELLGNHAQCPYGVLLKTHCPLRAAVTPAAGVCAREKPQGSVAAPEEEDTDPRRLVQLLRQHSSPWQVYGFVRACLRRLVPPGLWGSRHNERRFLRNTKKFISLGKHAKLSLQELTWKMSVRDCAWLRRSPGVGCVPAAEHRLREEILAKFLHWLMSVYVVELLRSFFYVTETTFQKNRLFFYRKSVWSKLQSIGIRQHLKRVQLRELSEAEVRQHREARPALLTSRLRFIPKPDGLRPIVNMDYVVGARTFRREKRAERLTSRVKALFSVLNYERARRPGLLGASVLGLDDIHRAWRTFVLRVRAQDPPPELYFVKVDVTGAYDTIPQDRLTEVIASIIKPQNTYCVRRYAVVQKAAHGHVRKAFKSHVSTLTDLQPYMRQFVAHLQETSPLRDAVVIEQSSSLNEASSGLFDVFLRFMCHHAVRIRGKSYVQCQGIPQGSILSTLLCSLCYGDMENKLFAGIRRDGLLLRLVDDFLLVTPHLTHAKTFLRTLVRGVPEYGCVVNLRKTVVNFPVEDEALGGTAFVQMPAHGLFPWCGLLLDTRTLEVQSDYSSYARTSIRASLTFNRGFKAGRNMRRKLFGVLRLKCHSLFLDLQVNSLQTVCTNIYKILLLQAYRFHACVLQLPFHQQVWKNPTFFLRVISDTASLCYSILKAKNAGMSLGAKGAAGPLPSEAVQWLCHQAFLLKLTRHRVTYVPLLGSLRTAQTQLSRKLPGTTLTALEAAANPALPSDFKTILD
Method in brief: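 Reporter assay for hTERT transcriptional activity using secreted alkaline phosphatase. About 2 × 10³ cells per well were grown for 24 h at 37 °C, then given fresh medium. Buffer was added to the medium: 2 M diethanolamine, 1 mM MgCl2 and 20 mM L-homoarginine. p-Nitrophenyl phosphate was added to 12 mM final. The rate of absorbance increase was read at 405 nm.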

| SMILES | growth at 10 µM (T47D) [%] | growth at 10 µM (BT-549) [%] | growth at 10 µM (MDA-MB-231) [%] | growth at 10 µM (RXF 393) [%] | growth at 10 µM (ACHN) [%] | growth at 10 µM (SK-OV-3) [%] | growth at 10 µM (SK-MEL-5) [%] | growth at 10 µM (SK-MEL-28) [%] | growth at 10 µM (MDA-MB-435) [%] | growth at 10 µM (Malme-3M) [%] | growth at 10 µM (M14) [%] | growth at 10 µM (LOX IMVI) [%] | growth at 10 µM (SNB-75) [%] | growth at 10 µM (U-251) [%] | growth at 10 µM (SNB-19) [%] | growth at 10 µM (SF-539) [%] | growth at 10 µM (SW-620) [%] | growth at 10 µM (KM12) [%] | growth at 10 µM (HCT-15) [%] | growth at 10 µM (HCC 2998) [%] | other results |
| --- | --- | --- | --- | --- | --- | --- | --- | --- | --- | --- | --- | --- | --- | --- | --- | --- | --- | --- | --- | --- | --- |
| CCCSc1nc2ccc3c(c2[nH]1)C(=O)c1ccccc1C3=O | 53.7 | 76 | 26.4 | 20.1 | 27.2 | 38.9 | 78.5 | 92.6 | 77.4 | 88.2 | 90 | 62.6 | -9.55 | 63 | 92 | 24 | 104 | 55.2 | 67.7 | 81.9 | growth at 10 µM (COLO 205): 103%; growth at 10 µM (NCI-H460): 68.1%; growth at 10 µM (NCI-H322M): 76%; growth at 10 µM (NCI-H226): 50.2%; growth at 10 µM (HOP-92): 17.2%; growth at 10 µM (HOP-62): 59.1%; growth at 10 µM (A549): 59.1%; growth at 10 µM (SR): 71%; growth at 10 µM (RPMI-8226): 71.8%; growth at 10 µM (HL-60(TB)): 74.2%; Activity [1]: 94% |
| O=C1c2ccccc2C(=O)c2c1ccc1nc3n(c21)CCS3 | 73.1 | 87.9 | 94 | 46.5 | 59.4 | 87.4 | 65.9 | 109 | 83.1 | 87.6 | 78.5 | 65.9 | 95.6 | 72.5 | 74.5 | 74.1 | 69.3 | 84.9 | 57.1 | 94.8 | growth at 10 µM (COLO 205): 95.2%; growth at 10 µM (NCI-H460): 59.5%; growth at 10 µM (NCI-H322M): 72.1%; growth at 10 µM (NCI-H226): 80.5%; growth at 10 µM (HOP-92): 88.7%; growth at 10 µM (HOP-62): 85.3%; growth at 10 µM (A549): 81.2%; growth at 10 µM (SR): 60.6%; growth at 10 µM (RPMI-8226): 71.7%; growth at 10 µM (HL-60(TB)): 78.8%; Activity [1]: 53% |
| O=C1c2ccccc2C(=O)c2c1ccc1[nH]c(=S)[nH]c21 | 81.9 | 114 | 108 | 142 | 96.2 | 103 | 86.7 | 118 | 114 | 87.5 | 101 | 84 | 101 | 88.8 | 91.3 | 91.3 | 97.6 | 102 | 83.8 | 114 | growth at 10 µM (COLO 205): 104%; growth at 10 µM (NCI-H460): 98.6%; growth at 10 µM (NCI-H322M): 96.3%; growth at 10 µM (NCI-H226): 83.7%; growth at 10 µM (HOP-92): 65.5%; growth at 10 µM (HOP-62): 96.7%; growth at 10 µM (A549): 118%; growth at 10 µM (SR): 125%; growth at 10 µM (RPMI-8226): 101%; growth at 10 µM (HL-60(TB)): 97.6%; Activity [1]: 100% |
